According to ChEMBL document CHEMBL4145684 (J Med Chem, 2018):
Calls of active or inactive are those of the source. The rule behind the calls is not given here.

Legend:
[1] = Volume of distribution at steady state in mouse at 3 mg/kg, iv; assay type: ADME, organism-based; conditions: in vivo, read-out: Vdss
How it was run: (§1)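 Mouse or rat PK: single intravenous dose 3 mg/kg or oral dose 10 mg/kg, vehicle PEG400/PVP/Tween 80/0.5% CMC in water (9:0.5:0.5:90).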

[2] = Half life in rat at 3 mg/kg, iv; assay type: ADME, organism-based; conditions: in vivo; how it was run: as §1
Estrogen receptor [3] = target: T1, Estrogen receptor (Homo sapiens, UniProt P03372); experiment: Induction of ERalpha degradation in human MCF7 cells in phenol red free RPMI medium containing 5% charcoal dextran-treated FBS incubated for 4 hrs by SP1 and anti-ER rabbit monocolnal antibody based in-cell Western assay
T1 sequence (P03372 whole entry): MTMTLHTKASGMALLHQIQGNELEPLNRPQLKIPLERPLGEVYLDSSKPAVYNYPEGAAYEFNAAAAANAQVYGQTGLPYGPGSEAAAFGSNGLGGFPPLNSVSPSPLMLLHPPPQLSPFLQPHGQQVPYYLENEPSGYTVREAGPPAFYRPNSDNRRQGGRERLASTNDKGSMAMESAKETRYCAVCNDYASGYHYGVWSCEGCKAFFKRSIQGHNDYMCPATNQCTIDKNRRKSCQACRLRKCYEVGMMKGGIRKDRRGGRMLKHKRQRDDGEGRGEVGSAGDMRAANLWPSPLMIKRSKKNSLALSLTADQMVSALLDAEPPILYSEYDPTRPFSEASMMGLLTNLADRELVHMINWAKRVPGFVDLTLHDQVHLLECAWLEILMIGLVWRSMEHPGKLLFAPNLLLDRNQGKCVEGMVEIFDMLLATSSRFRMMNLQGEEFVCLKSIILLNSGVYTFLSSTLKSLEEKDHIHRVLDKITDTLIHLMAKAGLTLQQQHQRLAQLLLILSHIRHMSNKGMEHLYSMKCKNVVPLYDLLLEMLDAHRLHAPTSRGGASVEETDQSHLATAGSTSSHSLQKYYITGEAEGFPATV

[4] = AUC in mouse at 10 mg/kg, po; assay type: ADME, organism-based; conditions: in vivo; how it was run: as §1
[5] = Volume of distribution at steady state in rat at 3 mg/kg, iv; assay type: ADME, organism-based; conditions: in vivo, read-out: Vdss; how it was run: as §1
[6] = AUC (0 to infinity) in rat at 10 mg/kg, po; assay type: ADME, organism-based; set-up: dose 10 mg/kg, route oral, time infinity; conditions: in vivo
MCF7 [7] = experiment: Antitumor activity against human MCF7 cells xenografted in nu/nu mouse model of tamoxifen-sensitive breast cancer xenograft implanted with 17beta-estradiol time release pellets assessed as reduction tumor volume at 6 mg/kg, po qd for 4 weeks; assay type: functional, organism-based
[8] = Oral bioavailability in mouse at 10 mg/kg; assay type: ADME, organism-based; conditions: in vivo; how it was run: as §1
[9] = AUC in human MCF7 cells xenografted nu/nu mouse implanted with 17beta-estradiol time release pellets dosed orally once daily for 4 weeks; assay type: ADME, organism-based; conditions: in vivo, po
[10] = Cmax in rat at 10 mg/kg, po; assay type: ADME, organism-based; set-up: dose 10 mg/kg, route oral; conditions: in vivo; how it was run: as §1
[11] = Clearance in mouse at 3 mg/kg, iv; assay type: ADME, organism-based; conditions: in vivo; how it was run: as §1
[12] = Cmax in mouse at 10 mg/kg, po; assay type: ADME, organism-based; set-up: dose 10 mg/kg, route oral; conditions: in vivo; how it was run: as §1
MCF7 [13] = experiment: Antitumor activity against human MCF7 cells xenografted in nu/nu mouse model of tamoxifen-resistant breast cancer xenograft implanted with 17beta-estradiol time release pellets assessed as reduction tumor volume at 60 mg/kg, po qd for 4 weeks; assay type: functional, organism-based
How it was run: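 Female nu/nu mice with 0.72 mg 60-day 17β-estradiol pellets bearing MCF-7 tumors, pretreated with oral tamoxifen citrate; at ~150-250 mm3 (mean 200 mm3) randomized, tamoxifen stopped, then dosed daily for 4 weeks; tumor volume (length x width2/2) and body weight twice weekly.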

[14] = Clearance in rat at 3 mg/kg, iv; assay type: ADME, organism-based; conditions: in vivo; how it was run: as §1
[15] = Oral bioavailability in rat at 10 mg/kg; assay type: ADME, organism-based; conditions: in vivo; how it was run: as §1
[16] = AUC (0 to infinity) in mouse at 10 mg/kg, po; assay type: ADME, organism-based; set-up: dose 10 mg/kg, route oral, time infinity; conditions: in vivo
[17] = Half life in mouse at 3 mg/kg, iv; assay type: ADME, organism-based; conditions: in vivo; how it was run: as §1
Rattus norvegicus [18] = experiment: Reduction in uterine wet weight in ethynyl estradiol-stimulated CD-IGS rat at 1 mg/kg, po dosed daily for 3 days by gavage followed 15 mins later by 0.1 mg/kg, po ethynyl estradiol and measured 24 hrs after last dose by immature rat uterine wet weight assay; assay type: functional
How it was run: (§2)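 Female immature CD-IGS rats, 21 days old on arrival; oral gavage of vehicle or compound daily for 3 days, ethynyl estradiol 0.1 mg/kg orally 15 min after each dose. Day 4, 24 h post-dose, plasma taken, then uterus removed and weighed. Reduction = 100 x (VehicleEE – Cpd)/(VehicleEE – Vehicle).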

MCF7 [19] = experiment: Antiproliferative activity against human MCF7 cells assessed as reduction in cell proliferation in RPMI containing 10% FBS incubated for 5 days by Cell-titer-Glo assay; assay type: functional, cell-based; conditions: MCF7, 120 h
How it was run: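 MCF-7 cells, 640/well in RPMI with 10% FBS and 20 mM HEPES, adhered overnight; 10-point 1:5 dilution series (10–0.000005 µM final) for 5 days. CellTiter-Glo luminescence, cell-free medium background subtracted, percent viability vs untreated cells; n ≥ 3.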

Rattus norvegicus [20] = experiment: In-vivo agonist activity at ERalpha in CD-IGS rat assessed as increase in uterine wet weight at 10 mg/kg, po dosed daily for 3 days by gavage and measured 24 hrs after last dose by immature rat uterine wet weight assay; assay type: functional, organism-based
How it was run: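 Immature CD-IGS rats given compound orally for 3 days without ethynyl estradiol (agonist mode); on day 4, 24 h after dosing, uterus removed and weighed; wet weight normalized to total body weight.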

Rattus norvegicus [21] = experiment: Reduction in uterine wet weight in ethynyl estradiol-stimulated CD-IGS rat at 10 mg/kg, po dosed daily for 3 days by gavage followed 15 mins later by 0.1 mg/kg, po ethynyl estradiol and measured 24 hrs after last dose by immature rat uterine wet weight assay; assay type: functional; how it was run: as §2
Estrogen receptor [22] = target: T1, Estrogen receptor; experiment: Binding affinity to ERalpha (unknown origin)
[23] = Oral bioavailability in Sprague-Dawley rat at 2 mg/kg; assay type: ADME, organism-based; conditions: in vivo
[24] = Clearance in Sprague-Dawley rat at 1 mg/kg, iv; assay type: ADME, organism-based; conditions: in vivo

Row | IC50 (Estrogen receptor [3]) | IC50 (MCF7 [19]) | SMILES | other results
1 | 5700 pM | 27000 pM | CC1=C(c2ccc(S(C)(=O)=O)cc2)C(c2ccc(OC[C@H](C)N3CC[C@@H](C)C3)cc2)Oc2ccc(O)cc21 (some centres not stated) | –
2 | 200 pM | 200 pM | CC1=C(c2cccc(O)c2)C(c2ccc(OC[C@H](C)N3CC[C@H](C)C3)cc2)Oc2ccc(O)cc21 (some centres not stated) | –
3 | 400 pM | 400 pM | CC1=C(c2ccccc2)C(c2ccc(OC[C@H](C)N3CC[C@@H](C)C3)cc2)Oc2ccc(O)cc21 (some centres not stated) | AUC [4]: 1000 ng·h/mL
4 | 200 pM | 200 pM | CC1=C(c2cccc(O)c2)C(c2ccc(OCCN3CCCCC3)cc2)Oc2ccc(O)cc21 (configuration not stated) | –
5 | 300 pM | 200 pM | CC1=C(c2cccc(O)c2)C(c2ccc(OCCN3CCC3)cc2)Oc2ccc(O)cc21 (configuration not stated) | –
6 | 100 pM | 100 pM | CC1=C(c2cccc(O)c2)[C@H](c2ccc(OC[C@H](C)N3CC[C@@H](C)C3)cc2)Oc2ccc(O)cc21 | IC50 (Estrogen receptor [22]): 2800 pM
7 | 300 pM | 200 pM | CC1=C(c2cccc(O)c2)C(c2ccc(OC[C@@H](C)N3CC[C@@H](C)C3)cc2)Oc2ccc(O)cc21 (some centres not stated) | –
8 | 700 pM | 2600 pM | CC1=C(c2cccc(C#N)c2)C(c2ccc(OC[C@H](C)N3CC[C@@H](C)C3)cc2)Oc2ccc(O)cc21 (some centres not stated) | –
9 | 500 pM | 1000 pM | CC1=C(c2cccc(F)c2)C(c2ccc(OC[C@H](C)N3CC[C@@H](C)C3)cc2)Oc2ccc(O)cc21 (some centres not stated) | AUC [4]: 350 ng·h/mL
10 | 900 pM | 100 pM | CC1=C(c2cccc(O)c2)C(c2ccc(OC[C@H](C)N3CCC3)cc2)Oc2ccc(O)cc21 (some centres not stated) | –
11 | 200 pM | 300 pM | CC1=C(c2cccc(O)c2)C(c2ccc(OCCN3CC[C@H](C)C3)cc2)Oc2ccc(O)cc21 (some centres not stated) | –
12 | 9700 pM | 59000 pM | CC1=C(c2cccc(O)c2)[C@@H](c2ccc(OC[C@H](C)N3CC[C@@H](C)C3)cc2)Oc2ccc(O)cc21 | IC50 (Estrogen receptor [22]): 136000 pM
13 | 100 pM | 100 pM | CC1=C(c2ccc(O)cc2)C(c2ccc(OC[C@H](C)N3CC[C@@H](C)C3)cc2)Oc2ccc(O)cc21 (some centres not stated) | AUC [4]: 460 ng·h/mL; inhibition (INH) (Rattus norvegicus [18]): 113%

Continued, compound first:

Row | SMILES | IC50 (Estrogen receptor [3]) | IC50 (MCF7 [19]) | other results
14 | CC1=C(c2ccc(F)cc2)C(c2ccc(OC[C@H](C)N3CC[C@@H](C)C3)cc2)Oc2ccc(O)cc21 (some centres not stated) | – | – | Vd [1]: 11 L/kg; half-life [2]: 7.4 h; IC50 (Estrogen receptor [3]; mcf7): 400 pM; AUC [4]: 2000 ng·h/mL; Vd [5]: 12 L/kg; AUC(0-inf) [6]: 4500 ng·h/mL; Activity (MCF7 [7]): Active; bioavailability [8]: 35%; AUC at 672 h [9]: 36000 ng·h/mL; Cmax [10]: 280 ng/mL; clearance [11]: 30 mL/min/kg; Cmax [12]: 170 ng/mL; Activity (MCF7 [13]): inactive; clearance [14]: 21 mL/min/kg; bioavailability [15]: 54%; AUC(0-inf) [16]: 2000 ng·h/mL; half-life [17]: 5.2 h; inhibition (INH) (Rattus norvegicus [18]): 111%
15 | CC1=C(c2cccc(O)c2)C(c2ccc(OCCN3CCC(C)CC3)cc2)Oc2ccc(O)cc21 (configuration not stated) | 200 pM | 200 pM | –
16 | CC1=C(c2cccc(O)c2)C(c2ccc(OC[C@@H](C)N3CCCC3)cc2)Oc2ccc(O)cc21 (some centres not stated) | 300 pM | 200 pM | Activity (Rattus norvegicus [20]): Active; inhibition (INH) (Rattus norvegicus [21]): 84%
17 | CC1=C(c2cccc(O)c2)C(c2ccc(OCCN3CC(C)C3)cc2)Oc2ccc(O)cc21 (configuration not stated) | – | – | IC50 (Estrogen receptor [3]; mcf7): 300 pM
18 | CC1=C(c2ccc(O)cc2)C(c2ccc(OC[C@H](C)N3CC[C@@H](C)C3)cc2)Oc2cc(O)ccc21 (some centres not stated) | 300 pM | 200 pM | AUC [4]: 120 ng·h/mL
19 | CC1=C(c2cccc(O)c2)C(c2ccc(OCCN3CCCCCC3)cc2)Oc2ccc(O)cc21 (configuration not stated) | 200 pM | 200 pM | –
20 | Oc1ccc([C@H]2Sc3cc(O)ccc3O[C@H]2c2ccc(OCCN3CCCCC3)cc2)cc1 | – | – | bioavailability [23]: 31%; clearance [24]: 5 mL/min/kg
21 | CC1=C(c2cccc(S(C)(=O)=O)c2)C(c2ccc(OC[C@H](C)N3CC[C@@H](C)C3)cc2)Oc2ccc(O)cc21 (some centres not stated) | 1400 pM | 4300 pM | –
22 | CC1=C(c2cccc(O)c2)C(c2ccc(OC[C@H](C)N3CCCC3)cc2)Oc2ccc(O)cc21 (some centres not stated) | 400 pM | 200 pM | –
23 | Oc1ccc([C@H]2Sc3ccc(O)cc3O[C@H]2c2ccc(OCCN3CCCCC3)cc2)cc1 | – | – | bioavailability [23]: 0%; clearance [24]: 154 mL/min/kg
24 | CC1=C(c2cccc(O)c2)C(c2ccc(OC[C@H](C)N3CC[C@@H](C)C3)cc2)Oc2cc(O)ccc21 (some centres not stated) | 200 pM | 300 pM | AUC [4]: 50 ng·h/mL
25 | CC1=C(c2cccc(O)c2)C(c2ccc(OC[C@@H](C)N3CC[C@H](C)C3)cc2)Oc2ccc(O)cc21 (some centres not stated) | 200 pM | 200 pM | –
26 | CC1=C(c2ccc(O)cc2)[C@H](c2ccc(OCCN3CCCCC3)cc2)Oc2cc(O)ccc21 [ACOLBIFENE] | – | – | AUC [4]: 90 ng·h/mL
27 | CC1=C(c2ccc(C#N)cc2)C(c2ccc(OC[C@H](C)N3CC[C@@H](C)C3)cc2)Oc2ccc(O)cc21 (some centres not stated) | – | 10000 pM | IC50 (Estrogen receptor [3]; mcf7): 1500 pM; AUC [4]: 2000 ng·h/mL
28 | CC1=C(c2cccc(O)c2)C(c2ccc(OCCN3CC[C@@H](C)C3)cc2)Oc2ccc(O)cc21 (some centres not stated) | 400 pM | 200 pM | –
29 | CC1=C(c2cccc(O)c2)C(c2ccc(OC[C@H](C)N3CCCCCC3)cc2)Oc2ccc(O)cc21 (some centres not stated) | 200 pM | 200 pM | –
30 | CC1=C(c2cccc(O)c2)C(c2ccc(OCCN3CCCC3)cc2)Oc2ccc(O)cc21 (configuration not stated) | 400 pM | 300 pM | –
31 | CC1=C(c2cccc(O)c2)C(c2ccc(OC[C@H](C)N3CCCCC3)cc2)Oc2ccc(O)cc21 (some centres not stated) | 200 pM | 100 pM | –
